Screening results: PubChem BioAssay, several laboratories
UCH37 inh – inhibitors of human deubiquitinating enzyme UCH37; Q9Y5K5; purified proteasome/UCH37, Ub-AMC cleavage fluorescence; inhibition, % (test concentration not listed); 330,000 tested, 0.33% active; AID 588478;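 active means mean inhibition over replicate wells above about 20%, limit read from the data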;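 further: 0% = compound-free wells with enzyme and 100% = wells lacking proteasome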
Target sequence (Q9Y5K5 whole entry, looked up): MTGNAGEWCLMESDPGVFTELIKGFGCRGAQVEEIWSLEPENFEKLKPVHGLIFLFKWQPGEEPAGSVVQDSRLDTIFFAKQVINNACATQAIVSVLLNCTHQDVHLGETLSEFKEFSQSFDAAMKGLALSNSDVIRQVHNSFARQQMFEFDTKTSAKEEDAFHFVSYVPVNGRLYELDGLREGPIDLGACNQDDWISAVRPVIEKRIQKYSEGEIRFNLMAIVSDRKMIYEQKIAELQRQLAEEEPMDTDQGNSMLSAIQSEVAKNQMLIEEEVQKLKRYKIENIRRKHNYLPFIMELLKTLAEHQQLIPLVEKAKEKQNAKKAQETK
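Material: Human UCH37 enzyme supplied as purified proteasome complex | Schedule: 30 min preincubation with enzyme, 25 min cleavage at room temperature | Detection: AMC fluorescence 355/460 nm | Measure: % inhibition of Ub-AMC cleavage fluorescence | Controls: Wells without proteasome as full block, compound-free enzyme plus substrate as uninhibited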
MEKK3 PB1 HTS – raises or lowers MEK5 binding to the human MEKK3 PB1 domain; Q99759; bead-based flow cytometry, Alexa488-MEK5 binding to MEKK3; actives lie on both sides; 0 = blocked by unlabeled MEK5, 100 = vehicle; binding response (% of control), % at 10 µM; 290,000 tested, 1.4% active;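 active means binding response more than 3 SD above or below the average of its plate-row segment, actives on both sides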;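 further: Alexa488 bead fluorescence after subtracting the streptavidin-only scavenger bead signal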
UBC13 inh – inhibitors of human UBC13 polyubiquitin chain formation; P61088; 330,000 tested, 0.47% active; inhibition, % at 20 µM; TR-FRET; in the data active means inhibition above about 45%, passing the limit was not always enough
Target sequence (P61088 whole entry, looked up): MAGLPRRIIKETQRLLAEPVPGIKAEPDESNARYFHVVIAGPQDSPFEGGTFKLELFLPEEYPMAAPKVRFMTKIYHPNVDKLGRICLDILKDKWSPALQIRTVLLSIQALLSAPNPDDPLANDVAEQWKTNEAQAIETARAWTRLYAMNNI
Apaf-1 inh – blocks human Apaf-1 apoptosome activity | 330,000 tested, 0.71% active | AID 489030 | inhibition, % at 20 µM | reconstituted apoptosome caspase-3 activity, DEVD-Rh110 fluorescence; active means inhibition of at least 40% at 20 µM;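 further: plate controls were DMSO wells for no effect and DEVD-CHO caspase inhibitor wells for full effect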
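Material: reconstituted apoptosome with Apaf-1, cytochrome c, caspase-9, procaspase-3, dATP; medium: pH 7.5 Hepes buffer with CHAPS, BSA, DTT; also added: cytochrome c and DEVD-Rh110 substrate; timing: 30 min plus 50 min, RT; signal: Rh110 fluorescence intensity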
MEKK2wt PB1 HTS – raises or lowers MEK5 binding to wildtype human MEKK2 PB1 domain; Q9Y2U5; bead flow cytometry, Alexa488-MEK5 binding to MEKK2 WT; actives lie on both sides; binding response (% of control), % at 10 µM; 290,000 tested, 1.1% active; in the data active means binding response below about 67% or above about 130%
MEKK2 mut-MEK5 – signal of MEK5 binding to mutant human MEKK2 PB1 domain; AID 1530; 290,000 tested, 0.35% active; bead flow cytometry, Alexa488-MEK5 binding to MEKK2 mutant; percent response, % at 10 µM; in the data active means percent response above about 24%, passing the limit was not always enough
* marks the source's active call; other numbers are inactive results; i = inactive; / = no result shown; [ ] = another dose, or the depositor's remark. The list is not random: actives were taken first. Their share in the collection is about 3%.

SMILES	UCH37 inh	MEKK3 PB1 HTS	UBC13 inh	Apaf-1 inh	MEKK2wt PB1 HTS	MEKK2 mut-MEK5
CC1CCCC(=NNc2ccc([N+](=O)[O-])cc2[N+](=O)[O-])C1 (centres undefined)	-1.4	/	/	/	/	/
O=C(N=C1c2ccccc2CN1c1ccccc1)c1cccc([N+](=O)[O-])c1	2.1	95.0	-1.9	1.3	5.0*	4.0
CCOc1ccc(Br)cc1C=NNC(=O)c1ccncc1	1.3	/	/	/	/	/
O=C(N=C1c2ccccc2CN1c1ccc(F)c(F)c1)c1cccnc1	-0.9	107.0	0.4	-9.7	101.0	-1.0
CN(C)c1ccc(C2N(c3ccc(F)cc3)C(=O)C3CCCN32)cc1 (centres undefined)	6.8	92.0	-14.1	-2.2	18.0*	19.0
O=C(NCc1ccccn1)Nc1cc(Cl)cc(Cl)c1	1.4	104.0	6.7	19.3	105.0	8.0
O=C(N/C(=C/c1ccco1)C(=O)N1CCc2ccccc21)c1ccco1	11.3	83.0	-11.9	-2.2	79.0	-4.0
Cc1csc(NN=Cc2ccc(O)c([N+](=O)[O-])c2)n1	20.4*	/	/	/	/	/
CCC(Sc1nc(N)cc(=O)[nH]1)C(=O)NC(C(=O)OC)c1ccccc1 (centres undefined)	32.3*	99.0	-2.2	0.6	98.0	-1.0
CNC[C@H](Cc1cccc2ccccc12)NC[C@H](CCSC)NCC1CCC(C(C)(C)C)CC1 (some centres undefined)	/	/	85.8*	64.7*	/	/
CS(=O)(=O)NCCSCc1c(F)cccc1Cl	1.4	111.0	7.3	-13.3	109.0	14.0
Cn1cc(CN2CCCC(C(=O)Nc3cccc(-c4cc5ccccc5[nH]4)c3)C2)cn1 (centres undefined)	/	110.0	25.5	13.1	175.0*	30.0*
COc1ccc2oc(=Nc3ccccc3)c(-c3nc4ccccc4[nH]3)cc2c1	-1.0	101.0	-7.9	-12.7	111.0	18.0
C#CCOCCOCCOCCNc1nc(N2CCN(C(=O)[C@H](CCCCN)n3cc(CCCC)nn3)CC2)nc(N2CCN(C(=O)[C@H](Cc3ccc(O)cc3)n3cc(CCO)nn3)CC2)n1	6.4	99.0	90.5*	19.6	135.0	3.0
Cc1ccc(-c2nnn(CC(=O)N(Cc3ccccc3)C(C(=O)NC3CCCC3)c3ccncc3)n2)o1 (centres undefined)	5.7	103.0	7.9	2.2	100.0	1.0
Fc1ccc(CNC(=S)NCc2ccc(F)cc2)cc1	5.2	103.0	4.0	-1.3	104.0	6.0
COc1ccccc1N1CCN(C(=O)c2cc3cc(Cl)ccc3[nH]2)CC1	2.1	104.0	-0.2	29.5	102.0	3.0
O=[N+]([O-])c1ccc2c(c1)N([O-])C1(CCCCC1)[N+]2=O	51.5*	99.0	/	/	98.0	1.0
CC[n+]1c(/C=C/C=C/N(C(C)=O)c2ccccc2)sc2cc(OC)ccc21	14.1	89.0	/	/	11.0*	15.0
C=C(C)CC(NCCc1ccccc1)c1ccco1 (centres undefined)	5.5	98.0	/	/	164.0*	-15.0
Clc1ccc(-[n+]2c(-c3cccc(Br)c3)[nH]c3nc4ccccc4nc32)cc1	/	96.0	19.7	11.5	87.0	-5.0
O=C(O)C1C2CCC(C2)C1C(=O)NCc1ccccn1 (centres undefined)	2.8	109.0	1.3	-10.3	104.0	11.0
O=C(Nc1nccs1)c1cccc(N2C(=O)C3C4C=CC(C4)C3C2=O)c1 (centres undefined)	29.1*	97.0	2.0	2.0	95.0	-1.0
N#CC1=C(N)OC2=C(CCc3ccccc32)C1c1ccccc1Cl (centres undefined)	-2.7	144.0*	1.5	9.3	105.0	1.0
CC1CC(C)CN(CCCNC(=O)C2CCN(c3nnc(-n4cccc4)s3)CC2)C1 (centres undefined)	3.5	100.0	14.7	9.1	155.0*	20.0
SMILES	UCH37 inh	MEKK3 PB1 HTS	UBC13 inh	Apaf-1 inh	MEKK2wt PB1 HTS	MEKK2 mut-MEK5
CCOC(=O)c1ccc(S(=O)(=O)N2CCC(N3CCCCC3)CC2)cc1	5.0	103.0	47.2*	-4.3	105.0	4.0
Cc1ccc(NC(=O)c2cc(Cl)ccc2[N+](=O)[O-])cc1C	5.2	102.0	-7.4	4.2	104.0	-2.0
Cc1cc(NC(=O)COC(=O)c2cc(S(=O)(=O)N(C)c3ccccc3)ccc2Cl)no1	3.0	104.0	7.2	9.6	104.0	1.0
Cc1ccc(-n2nc3c(c2NC(=O)c2ccc4c(c2)OCO4)CS(=O)(=O)C3)cc1	0.6	2.0*[inhibitor]	-7.4	5.2	0.0*[inhibitor]	-18.0
N#Cc1cccnc1N1CCN(C(=O)c2cccc3c2C(=O)c2ccc(Cl)cc2S3(=O)=O)CC1	1.1	/	-9.8	15.3	/	/
COCCNS(=O)(=O)c1cc2[nH]c3c(c2cc1C)C(=O)CC(C)(C)C3	1.6	101.0	-4.8	4.4	106.0	4.0
CC1CCN(C(=S)c2ccc3c(c2)OCO3)CC1	4.8	103.0	-21.0	-1.4	103.0	5.0
N#Cc1nc(-c2ccco2)oc1N1CCCC1	-97.8	100.0	-3.1	3.5	101.0	2.0
CCOc1ccccc1NC(=O)C(OC(=O)c1ccccc1O)c1ccccc1 (centres undefined)	-1.8	97.0	29.9	7.5	93.0	-1.0
Oc1ccc(C[C@H]2CNCCN2CCC23CC4CC(CC(C4)C2)C3)cc1	-0.6	/	38.2	24.2	/	/
O=C(NN=Cc1cccnc1)c1ccc(Br)s1	3.4	/	/	/	/	/
COc1ccc(N2C(=O)/C(=C/N(C)C)NC2=S)cc1	22.5*	102.0	-8.8	-0.5	102.0	7.0
COc1ccccc1N1CCN(CCCNC(=O)C2CCCN(c3ncnc4c3nc3n4CCCCC3)C2)CC1 (centres undefined)	5.6	103.0	23.3	12.2	136.0*	21.0
COc1ccc(CCNC(=O)Cn2c(=O)n(-c3ccc(F)cc3)c(=O)c3sccc32)cc1OC	0.8	101.0	/	/	91.0	-10.0
COc1ccc(CN(C(=O)c2cnccn2)C(C(=O)NC(C)(C)C)c2cc(OC)c(OC)c(OC)c2)cc1 (centres undefined)	0.3	94.0	5.0	1.1	100.0	-3.0
Cc1[nH]n(-c2ccccc2)c(=O)c1C=NCc1ccncc1	5.7	103.0	-20.3	-4.5	106.0	6.0
C#CCOCCOCCOCCNc1nc(N2CCN(C(=O)CCCCCCCCCCNC(=O)[C@H]([C@@H](C)CC)n3cc(CCCCN=C(N)N)nn3)CC2)nc(N2CCN(C(=O)CCCCCCCCCCNC(=O)[C@H](CCCCN)n3cc(C[C@@H](C)CC)nn3)CC2)n1	/	/	122.2*	55.5*	/	/
CN1CCc2nc(SCc3ccc(Cl)cc3)c(C#N)c(-c3cccs3)c2C1	4.6	104.0	-23.1	83.1*	129.0	28.0
COC(=O)c1ccc(NC(=O)CSc2nncn2-c2ccccn2)cc1	3.6	0.0*[inhibitor]	4.4	6.7	-11.0*[inhibitor]	-24.0
